Experimental findings from ChEMBL document CHEMBL4321879, “Novel Class of Colony-Stimulating Factor 1 Receptor Kinase Inhibitors Based on an o-Aminopyridyl Alkynyl Scaffold as Potential Treatment for Inflammatory Disorders” (J Med Chem, 2020) are described below.

The target in series [1] is Macrophage colony-stimulating factor 1 receptor (Homo sapiens, UniProt P07333). Nature of the series: Inhibition of recombinant CSF1R (unknown origin) using poly (Glu, Tyr)4:1 as substrate measured after 1 hr by ELISA. In general terms: An ELISA detects its analyte on a solid surface through an enzyme-linked reagent.
Chain of Macrophage colony-stimulating factor 1 receptor (P07333 whole entry): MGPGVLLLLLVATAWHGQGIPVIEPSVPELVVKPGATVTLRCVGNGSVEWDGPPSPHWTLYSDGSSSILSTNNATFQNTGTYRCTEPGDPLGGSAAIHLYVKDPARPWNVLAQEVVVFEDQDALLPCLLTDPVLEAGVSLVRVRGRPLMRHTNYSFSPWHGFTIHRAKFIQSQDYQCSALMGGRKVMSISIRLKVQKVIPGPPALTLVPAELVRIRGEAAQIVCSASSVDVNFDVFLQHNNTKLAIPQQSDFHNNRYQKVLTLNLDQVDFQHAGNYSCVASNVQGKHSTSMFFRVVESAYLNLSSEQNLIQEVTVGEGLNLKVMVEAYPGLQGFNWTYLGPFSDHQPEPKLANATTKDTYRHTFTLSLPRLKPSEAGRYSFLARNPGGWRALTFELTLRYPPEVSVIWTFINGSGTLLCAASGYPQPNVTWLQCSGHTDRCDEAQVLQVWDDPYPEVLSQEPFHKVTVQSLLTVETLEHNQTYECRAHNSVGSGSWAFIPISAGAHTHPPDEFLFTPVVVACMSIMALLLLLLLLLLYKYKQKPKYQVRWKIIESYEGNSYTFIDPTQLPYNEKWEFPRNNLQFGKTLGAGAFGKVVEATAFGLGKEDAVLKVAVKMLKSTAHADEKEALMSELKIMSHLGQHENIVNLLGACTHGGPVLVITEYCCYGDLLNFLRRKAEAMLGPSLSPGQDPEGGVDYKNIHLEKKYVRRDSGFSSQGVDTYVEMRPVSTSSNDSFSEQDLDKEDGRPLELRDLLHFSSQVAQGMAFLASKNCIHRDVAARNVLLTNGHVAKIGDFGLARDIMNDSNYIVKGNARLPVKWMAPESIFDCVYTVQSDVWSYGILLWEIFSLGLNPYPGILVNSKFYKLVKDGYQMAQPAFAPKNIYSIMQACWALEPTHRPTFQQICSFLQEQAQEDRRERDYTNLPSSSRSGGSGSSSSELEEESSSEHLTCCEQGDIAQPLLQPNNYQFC
In series [2] the test system is RAW264.7. Nature of the series: Antiinflammatory activity in mouse RAW264.7 cells assessed as reduction in LPS-induced TNFalpha release measured after 24 hrs by ELISA. Format: functional, cell-based. Particulars: RAW264.7, 24 h. In a few lines: (§1)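 RAW264.7 cells in DMEM with 10% FBS and 0.125% DMSO were incubated with compound, then primed with LPS 1 μg/mL for 24 h. Supernatant TNF-α and IL-6 measured by mouse ELISA. IC50 from log(inhibitor) versus normalized response nonlinear fit.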

For series [3], the system named is RAW264.7. In words: Antiinflammatory activity in mouse RAW264.7 cells assessed as reduction in LPS-induced IL6 release measured after 24 hrs by ELISA. Format: functional, cell-based. The following applies: RAW264.7, 24 h. In short, it runs like this:
as §1

Series [4] in a line: Cytotoxicity against mouse RAW264.7 cells assessed as reduction in cell viability measured after 24 hrs by CCK8 assay. The format is cell-based. In short, it runs like this:
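RAW264.7 cells were seeded in triplicate in DMEM and exposed to compound for 24 h. CCK-8 was added, incubated 1 h, and absorbance read at 450 nm with 570 nm reference. CC50 from log(inhibitor) versus normalized response nonlinear fit.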
(In general: Formazan colour is commonly taken as a measure of viable cells.)

The target of series [5] is Fibroblast growth factor receptor 1 (Homo sapiens, UniProt P11362). Nature of the series: Inhibition of recombinant human N-terminal GST-tagged FGFR1 (456 to 765 residues) expressed in baculovirus infected Sf21 insect cells using poly (Glu, Tyr)4:1 as substrate measured after 1 hr by ELISA. In short, it runs like this:
(§2)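 Recombinant kinase was incubated with compound in reaction buffer containing 5 μM ATP, in wells precoated with poly(Glu,Tyr) 4:1, for 1 h at 37 °C. Phosphorylation was detected by ELISA.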

The target of series [6] is Fibroblast growth factor receptor 2 (Homo sapiens, UniProt P21802). In words: Inhibition of recombinant human N-terminal His6-tagged FGFR2 (456 to 770 residues) expressed in baculovirus infected Sf21 insect cells using poly (Glu, Tyr)4:1 as substrate measured after 1 hr by ELISA. In short, it runs like this:
as §2

Series [7] concerns the target Fibroblast growth factor receptor 3 (Homo sapiens, UniProt P22607). In words: Inhibition of recombinant human N-terminal His6-tagged FGFR3 (447 to 761 residues) expressed in baculovirus infected Sf21 insect cells using poly (Glu, Tyr)4:1 as substrate measured after 1 hr by ELISA. In a few lines: as §2
Series [8] concerns the target Fibroblast growth factor receptor 4 (Homo sapiens, UniProt P22455). In words: Inhibition of recombinant human N-terminal His6-tagged FGFR4 (442 to 755 residues) expressed in baculovirus infected Sf21 insect cells using poly (Glu, Tyr)4:1 as substrate measured after 1 hr by ELISA. In short, it runs like this:
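ELISA kinase assay: recombinant kinase added to wells precoated with poly(Glu,Tyr)4:1 and incubated with compound in reaction buffer containing 5 μM ATP, 37 °C for 1 h; wells then washed before antibody detection.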

Chain of Fibroblast growth factor receptor 2 (P21802 whole entry, the tested form may be a part): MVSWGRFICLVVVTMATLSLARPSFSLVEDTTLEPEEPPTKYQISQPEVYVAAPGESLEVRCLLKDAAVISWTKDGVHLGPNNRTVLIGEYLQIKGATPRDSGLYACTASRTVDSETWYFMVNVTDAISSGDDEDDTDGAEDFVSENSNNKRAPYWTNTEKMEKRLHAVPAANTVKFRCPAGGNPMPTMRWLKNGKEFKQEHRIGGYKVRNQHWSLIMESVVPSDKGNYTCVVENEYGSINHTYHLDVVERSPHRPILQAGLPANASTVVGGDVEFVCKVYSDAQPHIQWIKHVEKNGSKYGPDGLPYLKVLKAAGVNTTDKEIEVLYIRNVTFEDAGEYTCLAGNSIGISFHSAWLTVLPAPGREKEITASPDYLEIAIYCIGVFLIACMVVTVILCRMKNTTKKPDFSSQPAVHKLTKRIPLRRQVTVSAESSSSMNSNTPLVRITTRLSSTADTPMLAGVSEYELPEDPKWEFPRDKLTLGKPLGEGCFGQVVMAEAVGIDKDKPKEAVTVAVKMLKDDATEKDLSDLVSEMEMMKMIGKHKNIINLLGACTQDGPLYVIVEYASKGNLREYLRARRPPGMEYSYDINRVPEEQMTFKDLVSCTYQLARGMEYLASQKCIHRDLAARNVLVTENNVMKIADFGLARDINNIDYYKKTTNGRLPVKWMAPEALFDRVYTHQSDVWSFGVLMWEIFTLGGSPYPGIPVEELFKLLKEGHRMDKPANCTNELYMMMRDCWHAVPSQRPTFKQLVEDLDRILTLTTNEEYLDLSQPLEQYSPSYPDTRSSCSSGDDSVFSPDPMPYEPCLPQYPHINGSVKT
Chain of Fibroblast growth factor receptor 3 (P22607 whole entry, the tested form may be a part): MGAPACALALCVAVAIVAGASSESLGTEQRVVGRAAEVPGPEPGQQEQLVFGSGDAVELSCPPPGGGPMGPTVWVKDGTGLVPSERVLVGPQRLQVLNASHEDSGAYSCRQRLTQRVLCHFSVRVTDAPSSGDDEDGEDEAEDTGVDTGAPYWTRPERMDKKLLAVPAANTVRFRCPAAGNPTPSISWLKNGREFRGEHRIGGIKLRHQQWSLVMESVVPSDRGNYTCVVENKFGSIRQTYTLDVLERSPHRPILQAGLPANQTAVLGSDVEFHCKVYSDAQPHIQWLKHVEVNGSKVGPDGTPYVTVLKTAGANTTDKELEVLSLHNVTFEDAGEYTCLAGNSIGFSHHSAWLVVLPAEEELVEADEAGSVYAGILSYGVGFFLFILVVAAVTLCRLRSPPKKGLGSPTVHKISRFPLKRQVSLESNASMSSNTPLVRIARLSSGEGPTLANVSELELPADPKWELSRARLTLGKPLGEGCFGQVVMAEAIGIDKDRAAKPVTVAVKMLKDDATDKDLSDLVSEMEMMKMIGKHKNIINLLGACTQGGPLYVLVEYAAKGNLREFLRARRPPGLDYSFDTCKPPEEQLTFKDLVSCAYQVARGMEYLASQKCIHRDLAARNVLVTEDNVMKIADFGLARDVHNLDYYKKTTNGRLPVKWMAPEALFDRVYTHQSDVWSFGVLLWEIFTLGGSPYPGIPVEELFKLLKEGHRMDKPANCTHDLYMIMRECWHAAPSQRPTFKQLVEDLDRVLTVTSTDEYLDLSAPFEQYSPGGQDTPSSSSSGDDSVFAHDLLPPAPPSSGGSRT
Chain of Fibroblast growth factor receptor 4 (P22455 whole entry, the tested form may be a part): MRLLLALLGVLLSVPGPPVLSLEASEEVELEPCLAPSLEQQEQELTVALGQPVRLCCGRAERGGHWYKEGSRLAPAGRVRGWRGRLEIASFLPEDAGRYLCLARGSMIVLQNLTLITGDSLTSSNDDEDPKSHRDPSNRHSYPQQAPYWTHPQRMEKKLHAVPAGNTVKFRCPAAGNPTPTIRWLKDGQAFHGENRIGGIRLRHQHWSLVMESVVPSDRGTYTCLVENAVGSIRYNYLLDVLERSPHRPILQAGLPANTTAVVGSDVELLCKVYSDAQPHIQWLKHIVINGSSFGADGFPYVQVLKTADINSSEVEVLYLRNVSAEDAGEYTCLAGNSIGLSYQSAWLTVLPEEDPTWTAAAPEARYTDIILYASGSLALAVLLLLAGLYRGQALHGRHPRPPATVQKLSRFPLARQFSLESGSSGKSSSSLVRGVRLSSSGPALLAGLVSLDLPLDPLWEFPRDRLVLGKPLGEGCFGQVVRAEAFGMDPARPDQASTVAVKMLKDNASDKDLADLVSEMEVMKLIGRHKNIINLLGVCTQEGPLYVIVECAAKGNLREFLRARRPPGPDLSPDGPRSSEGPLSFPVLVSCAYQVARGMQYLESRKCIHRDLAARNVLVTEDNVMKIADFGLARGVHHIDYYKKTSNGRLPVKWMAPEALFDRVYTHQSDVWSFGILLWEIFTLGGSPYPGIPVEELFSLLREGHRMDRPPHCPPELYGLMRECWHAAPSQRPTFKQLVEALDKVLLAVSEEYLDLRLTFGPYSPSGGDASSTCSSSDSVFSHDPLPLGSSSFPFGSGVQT
Chain of Fibroblast growth factor receptor 1 (P11362 whole entry, the tested form may be a part): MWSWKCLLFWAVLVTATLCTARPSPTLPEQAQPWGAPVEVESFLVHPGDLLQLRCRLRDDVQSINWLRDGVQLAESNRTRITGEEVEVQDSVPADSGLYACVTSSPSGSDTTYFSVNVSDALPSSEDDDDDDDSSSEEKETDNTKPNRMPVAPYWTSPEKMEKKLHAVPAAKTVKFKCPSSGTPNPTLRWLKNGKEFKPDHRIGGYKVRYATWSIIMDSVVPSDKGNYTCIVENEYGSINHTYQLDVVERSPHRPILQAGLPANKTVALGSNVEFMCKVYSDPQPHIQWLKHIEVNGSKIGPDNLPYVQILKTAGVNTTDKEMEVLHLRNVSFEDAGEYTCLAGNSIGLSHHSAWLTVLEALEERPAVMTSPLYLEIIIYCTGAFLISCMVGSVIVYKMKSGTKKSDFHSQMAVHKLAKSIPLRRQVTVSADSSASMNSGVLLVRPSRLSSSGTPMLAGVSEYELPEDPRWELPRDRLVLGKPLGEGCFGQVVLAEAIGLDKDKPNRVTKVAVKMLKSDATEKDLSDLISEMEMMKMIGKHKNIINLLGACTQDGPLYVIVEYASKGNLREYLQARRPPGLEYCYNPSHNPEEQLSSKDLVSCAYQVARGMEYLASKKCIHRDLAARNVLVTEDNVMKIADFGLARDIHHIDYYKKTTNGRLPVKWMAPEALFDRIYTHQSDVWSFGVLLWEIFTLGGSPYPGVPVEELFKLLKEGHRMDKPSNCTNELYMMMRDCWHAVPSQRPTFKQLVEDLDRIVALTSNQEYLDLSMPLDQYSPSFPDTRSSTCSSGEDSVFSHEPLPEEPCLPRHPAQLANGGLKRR

One may read the IC50 as the concentration that inhibits the measured activity by half. On to `COc1cc(NC(=O)c2ccc(C)c(C#Cc3cc(-c4cnn(C)c4)cnc3N)c2)cc(OC)c1`, for which, in series [1], the IC50 was found to be 2.6 nM.

For the compound `COc1cc(NC(=O)c2ccc(C)c(C#Cc3cnc4cccnn34)c2)cc(OC)c1`, in series [1], the IC50 came to 25.1 nM.

On to `Cc1ccc(C(=O)Nc2ccc(Cl)c(Cl)c2)cc1C#Cc1cc(-c2cnn(C)c2)cnc1N`, for which the IC50 in series [1] worked out at 10.8 nM.

On to `COc1cc(NC(=O)c2cccc(C#Cc3cc(-c4cnn(C)c4)cnc3N)c2)cc(OC)c1`, for which, in series [1], the IC50 came to 16.1 nM.

Take `COc1ccc(NC(=O)c2ccc(C)c(C#Cc3cc(-c4cnn(C)c4)cnc3N)c2)cc1`: the IC50 in series [1] stood at 1.4 nM.

Take `Cc1ccc(C(=O)N(C)c2ccc(Cl)cc2)cc1C#Cc1cc(-c2cnn(C)c2)cnc1N`: the IC50 in series [1] was greater than 1000 nM.

Turning to `Cc1ccc(C(=O)Nc2ccc(C(F)(F)F)cc2)cc1C#Cc1cc(-c2cnn(C)c2)cnc1N`, the IC50 in series [1] was 3 nM.

What is called CC50 is the concentration that lowers cell viability or growth by half. In the case of `FC(F)(F)c1ccc(CNc2ccc(Cc3c[nH]c4ncc(Cl)cc34)cn2)cn1` [PEXIDARTINIB], the IC50 in series [2] is 400 nM; in series [3] it was 430 nM. Further, the CC50 at 24 h in series [4] was 20500 nM.

`COc1cc(NC(=O)c2ccc(C)c(C#Cc3cccnc3)c2)cc(OC)c1`: in series [1], the 50% inhibitory concentration (IC50) amounted to 219 nM.

Take `Cc1ccc(C(=O)Nc2ccc(Cl)cc2Cl)cc1C#Cc1cc(-c2cnn(C)c2)cnc1N`: in series [1], the IC50 turned out to be 5.9 nM.

For the compound `COc1cccc(NC(=O)c2ccc(C)c(C#Cc3cc(-c4cnn(C)c4)cnc3N)c2)c1`, the IC50 in series [1] was determined as 1.4 nM.

With `COc1cc(NC(=O)c2ccc(F)c(C#Cc3cc(-c4cnn(C)c4)cnc3N)c2)cc(OC)c1`, in series [1], the IC50 was determined as 160 nM.

Consider `COc1cc(NC(=O)c2ccc(C(F)(F)F)c(C#Cc3cc(-c4cnn(C)c4)cnc3N)c2)cc(OC)c1`, for which, in series [1], the IC50 was greater than 1000 nM.

On to `Cc1cc(C(=O)Nc2ccc(Cl)cc2)ccc1C#Cc1cc(-c2cnn(C)c2)cnc1N`, for which the IC50 in series [1] was greater than 1000 nM.

As for `COc1cc(NC(=O)c2ccc(Cl)c(C#Cc3cc(-c4cnn(C)c4)cnc3N)c2)cc(OC)c1`, the IC50 in series [1] came out at 6.5 nM.

Consider `COc1cc(NC(=O)c2ccc(OC)c(C#Cc3cc(-c4cnn(C)c4)cnc3N)c2)cc(OC)c1`, for which the IC50 in series [1] was 263 nM.

As for `COc1cc(NC(=O)c2ccc(C)c(C#Cc3cc(C(N)=O)cnc3N)c2)cc(OC)c1`, the IC50 in series [1] was 3.5 nM.

As to `COc1cc(NC(=O)c2ccc(C)c(C#Cc3cc(Cl)cnc3N)c2)cc(OC)c1`, the IC50 in series [1] is 16.6 nM.

As for `COC(=O)c1cnc(N)c(C#Cc2cc(C(=O)Nc3cc(OC)cc(OC)c3)ccc2C)c1`, the IC50 in series [1] came out at 5.5 nM.

As to `Cc1ccc(NC(=O)c2ccc(Cl)cc2)cc1C#Cc1cc(-c2cnn(C)c2)cnc1N`, the IC50 in series [1] was determined as 7.2 nM.

As for `Cc1ccc(C(=O)Nc2ccccc2)cc1C#Cc1cc(-c2cnn(C)c2)cnc1N`, the IC50 in series [1] is 6.5 nM.

Turning to `COc1ccccc1NC(=O)c1ccc(C)c(C#Cc2cc(-c3cnn(C)c3)cnc2N)c1`, the IC50 in series [1] is 20.2 nM.

Take `Cc1ccc(C(=O)Nc2ccccc2Cl)cc1C#Cc1cc(-c2cnn(C)c2)cnc1N`: the IC50 in series [1] was 318 nM.

For the compound `Cc1ccc(C(=O)Nc2cccc(C(F)(F)F)c2)cc1C#Cc1cc(-c2cnn(C)c2)cnc1N`, in series [1], the IC50 is 2.4 nM.

On to `COc1cc(NC(=O)c2ccc(C(C)C)c(C#Cc3cc(-c4cnn(C)c4)cnc3N)c2)cc(OC)c1`, for which the IC50 in series [1] is greater than 1000 nM.

With `COc1cc(NC(=O)c2ccc(C)c(C#Cc3cncc4ccccc34)c2)cc(OC)c1`, the 50% inhibitory concentration (IC50) is 23.4 nM in series [1]; greater than 1000 nM in series [5]; greater than 1000 nM in series [6]; greater than 1000 nM in series [7]; greater than 1000 nM in series [8].

As to `CNC(=O)c1cnc(N)c(C#Cc2cc(C(=O)Nc3cc(OC)cc(OC)c3)ccc2C)c1`, in series [1], the IC50 amounted to 8.1 nM.

In the case of `Cc1ccc(CNc2ccc(Cl)cc2)cc1C#Cc1cc(-c2cnn(C)c2)cnc1N`, in series [1], the IC50 is greater than 1000 nM.

For `Cc1ccc(C(=O)Nc2ccc(CN3CCN(C)CC3)c(C(F)(F)F)c2)cc1C#Cc1cncc2ccccc12`, the IC50 in series [1] is 46 nM.

With `COc1cc(NC(=O)c2ccc(C)c(C#Cc3cccnc3N)c2)cc(OC)c1`, in series [1], the IC50 is 28.5 nM.

Consider `Cc1ccc(C(=O)Nc2cccc(Cl)c2)cc1C#Cc1cc(-c2cnn(C)c2)cnc1N`, for which, in series [1], the IC50 was determined as 1.3 nM.
